Most compounds without a hit are left out; they make up all but 1.6% or so of the library.
Neddyl block = inhibitors of cullin neddylation, primary screen, biochemical, TR-FRET, uHTS, NAE and Ubc12. NEDD8-conjugating enzyme Ubc12 (Homo sapiens) + NEDD8-activating enzyme E1 regulatory …. calls only at 25 µM. 360,000 compounds, 0.58% hits; in the data active = inhibition above about 36%
Target sequence (P61081 whole entry, looked up): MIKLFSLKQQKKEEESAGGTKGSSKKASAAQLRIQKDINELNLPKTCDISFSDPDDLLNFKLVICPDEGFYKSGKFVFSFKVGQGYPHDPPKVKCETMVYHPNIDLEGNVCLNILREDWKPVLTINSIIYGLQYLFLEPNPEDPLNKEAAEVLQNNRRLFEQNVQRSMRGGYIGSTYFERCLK
Target sequence (Q13564 whole entry, looked up): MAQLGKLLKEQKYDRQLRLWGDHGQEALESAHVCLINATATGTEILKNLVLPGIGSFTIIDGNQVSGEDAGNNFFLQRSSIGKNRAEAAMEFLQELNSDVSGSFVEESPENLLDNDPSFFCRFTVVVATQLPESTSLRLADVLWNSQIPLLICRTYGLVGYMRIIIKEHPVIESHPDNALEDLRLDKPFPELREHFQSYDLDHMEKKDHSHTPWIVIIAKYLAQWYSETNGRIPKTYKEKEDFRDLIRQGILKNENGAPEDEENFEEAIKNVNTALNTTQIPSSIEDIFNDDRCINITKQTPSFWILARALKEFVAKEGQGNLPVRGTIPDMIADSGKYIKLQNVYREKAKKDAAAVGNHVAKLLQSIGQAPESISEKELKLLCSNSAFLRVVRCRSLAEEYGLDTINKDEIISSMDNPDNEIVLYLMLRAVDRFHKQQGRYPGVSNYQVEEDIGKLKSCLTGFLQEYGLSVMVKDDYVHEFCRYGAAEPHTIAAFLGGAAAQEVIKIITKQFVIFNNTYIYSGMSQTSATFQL
DNA FID counter = compounds displacing fluorescent DNA intercalator, primary screen, artefact control for HCV NS3 helicase inhibitor project, biochemical, FID fluorescence; DNA fluorescent intercalator displacement; inhibition, % at 7.9 µM; 290,000 compounds, 0.17% hits; in the data active = inhibition above about 37%;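 also: 0% = vehicle and 100% = reference compound; higher means more ethidium bromide displaced from hairpin DNA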
Apaf1 inhib = inhibitors of human Apaf-1 apoptosome, primary screen, biochemical, DEVD-Rh110 fluorescence, uHTS | Apoptotic protease-activating factor 1 (Homo sapiens), O14727 | reconstituted apoptosome caspase-3 activity | inhibition, % at 20 µM | 330,000 compounds, 0.71% hits | AID 489030, 2010; active = inhibition of at least 40% at 20 µM;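 also: plate controls were DMSO wells for no effect and DEVD-CHO caspase inhibitor wells for full effect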
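detection = Rh110 fluorescence intensity | test system = biochemical Apaf-1 apoptosome reconstitution | also added = cytochrome c and DEVD-Rh110 substrate | schedule = 30 min plus 50 min, RT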
RAD54 inh = inhibitors of human RAD54 branch migration, primary screen, biochemical, fluorescence, single point | DNA repair and recombination protein RAD54-like (Homo sapiens), Q92698 | RAD54 Holliday junction branch migration, FAM/BHQ fluorescence | 360,000 compounds, 0.14% hits | inhibition, % at 10.4 µM;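 active = mean normalized replicate activity at least 40 and at least half of replicates scoring 40 or more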;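 also: 0% = median of neutral control wells and 100% = median of positive control wells; inhibitors cause a drop in the FAM fluorescence signal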
UBC13 inh = UBC13 polyubiquitin chain formation inhibitors, primary screen, biochemical, TR-FRET, uHTS. Ubiquitin-conjugating enzyme E2 N (Homo sapiens), P61088. inhibition, % at 20 µM. 330,000 compounds, 0.47% hits. AID 485273, 2010; in the data active = inhibition above about 45%, passing the limit was not always enough
RAD52 anneal inh = RAD52 DNA annealing inhibitors, primary screen, biochemical, FRET, single point, set 2 | DNA repair protein RAD52 homolog (Homo sapiens), P43351 | recombinant RAD52 DNA annealing, FRET fluorescence | inhibition, % at 18.7 µM | 360,000 compounds, 0.46% hits | AID 651710, 2012;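 active = every replicate showing at least 50% inhibition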
Apaf-1 inh conf2 = Apaf-1 inhibitors, single-dose retest, confirmation, biochemical, fluorescence, DEVD-Rh110, 20 µM | AID 504614, 2011 | reconstituted apoptosome, caspase-3 DEVD-Rh110 fluorescence | inhibition, % at 20 µM | shares compounds with Apaf1 inhib | 1,800 compounds, 25% hits;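 active = mean inhibition of at least 40% at 20 µM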;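 also: plate controls were DMSO wells for no effect and DEVD-CHO caspase inhibitor control wells for full effect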
Rh110 quench = Rh110 fluorescence interference by putative Apaf-1 inhibitors, confirmation, artefact control for Apaf-1 inhibitor project, biochemical, 20 µM | quenched caspase reaction | activation (fluorescence interference), % at 20 µM | shares compounds with Apaf1 inhib | 1,800 tested, under 10 active | AID 504615, 2011;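 active = signal rise of 40% or more at 20 µM, treated as a fluorescence artifact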
Apaf1 inh interf = fluorescence interference of Apaf-1 inhibitor hits, dose response, artefact control for Apaf-1 inhibitor project. shares compounds with Apaf1 inhib. fluorescence interference counterscreen, Apaf-1 assay format. IC50, µM. 460 tested, under 10 active; call rule not given here
Active calls of the source: *; i = inactive; nt = no result shown.

SMILES	Neddyl block	DNA FID counter	Apaf1 inhib	RAD54 inh	UBC13 inh	RAD52 anneal inh	Apaf-1 inh conf2	Rh110 quench	others
NC(=O)[C@H](Cc1cc2ccccc2s1)NC(=O)[C@@H]1CC2(CC(c3cccc(NC(=O)[C@@H]4CCC(=O)N4)c3)=NO2)CN1C(=O)/C=C/c1c(F)cccc1Cl (stereo partly drawn)	i	-41.4	46.9*	-5.9	-16.4	nt	16.3	12.7
C/C=C/c1cnc2c(c1)C(=O)N([C@@H](C)CO)C[C@@H](C)[C@H](CN(C)C(=O)Cc1ccccn1)O2	nt	nt	nt	6.7	nt	1.7	nt	nt
CC(C)NC(=O)NNC(=O)c1nn(-c2ccc(F)cc2)ccc1=O	i	-4.3	-7.4	nt	32.9	-20.5	nt	nt
COCCCn1c(=O)c2sccc2n(Cc2ccccc2C)c1=O	i	-24.0	60.1*	-18.8	-6.4	-8.8	8.3	4.2
N#Cc1c(N)n(CCc2ccc(F)cc2)c2nc3ccccc3nc12	nt	-2.8	82.2*	4.6	-12.5	nt	19.2	10.2
CC(C)NCC(O)c1ccc(NS(C)(=O)=O)cc1 (stereo not drawn)	i	1.9	-11.3	7.2	7.6	2.8	nt	nt
COc1cc(C(CC(=O)N2CCCC2)c2c(OC)cc(OC)c3ccc(=O)oc23)cc(OC)c1OC (stereo not drawn)	i	nt	-0.4	0.7	-0.4	-10.0	nt	nt
Cc1[nH]n(-c2ccccc2)c(=O)c1/C=N/Nc1nncc(-c2ccccc2)n1	i	-11.5	81.2*	6.1	-37.2	-14.9	88.9*	10.4	Apaf1 inh interf=>100
C[C@H](CO)N1C[C@H](C)[C@@H](CN(C)C(=O)Nc2ccc(F)cc2)OCCCC[C@H](C)Oc2ccc(NC(=O)Nc3cccc4ccccc34)cc2C1=O	nt	nt	nt	-3.2	nt	18.1	nt	nt
CC12COC3(P(=O)(c4ccccc4)c4ccccc4)CC1CCC23CP(=O)(c1ccccc1)c1ccccc1 (stereo not drawn)	i	-38.4	41.3*	nt	-9.3	-7.0	14.3	7.5
N#CC1=C(N)Oc2n[nH]c(-c3cccs3)c2C1c1ccsc1 (stereo not drawn)	i	-6.8	82.9*	-13.0	-47.4	nt	25.9	9.4
O=C(COC(=O)c1cc(Cl)ccc1Cl)NCCN1C(=O)CSC1=O	i	-2.9	43.2*	nt	-3.0	-12.5	9.6	-2.6
COc1ccc(CC(=O)N(Cc2ccccc2)c2ccc(C)cc2)cc1S(=O)(=O)N1CCOCC1	i	nt	43.1*	-5.1	27.7	-56.6	43.1*	5.7	Apaf1 inh interf=>100
Cc1cc(C(=O)N/N=C/c2c(C)[nH]n(-c3ccccc3)c2=O)n[nH]1	i	-6.5	76.7*	2.0	-10.3	-22.9	80.1*	1.9	Apaf1 inh interf=>100
O=C(NNc1cc(N2CCCC2)nc(N2CCCC2)n1)c1ccc([N+](=O)[O-])cc1	i	-2.7	97.6*	nt	-73.0	-15.6	75.7*	7.8	Apaf1 inh interf=>100
Cc1ccc(C(=O)c2c(C)oc3c2C(=O)C(=O)c2ccccc2-3)cc1	i	-27.2	88.4*	nt	-143.8	nt	73.4*	5.0	Apaf1 inh interf=>100
CCCNC(=O)N1C[C@H](C)[C@H](OC)CN(C)C(=O)c2cc(NS(=O)(=O)CC(F)(F)F)ccc2OC[C@@H]1C	nt	nt	nt	-7.0	nt	-10.6	nt	nt
COc1ccc(CN(C)C(=O)c2ccc(OCC(=O)Nc3cccc(C(F)(F)F)c3)c(OC)c2)c(OC)c1	i	nt	44.9*	4.5	16.2	1.1	34.9	-1.2
O=S(=O)(c1cccs1)N1CN(Cc2ccc(F)cc2)c2nc3ccccc3nc21	i	-0.6	17.2	nt	0.8	nt	nt	nt
Cc1cc2cc(C(c3nnnn3Cc3ccco3)N3CCc4ccccc4C3)c(=O)[nH]c2cc1C (stereo not drawn)	i	-15.9	40.9*	nt	-6.6	nt	23.6	10.4
COc1cccc2c1[C@@H]1CN(CCCCn3c(=O)[nH]c4c(sc5ncc(-c6ccccc6)nc54)c3=O)C[C@@H]1CO2	i	nt	48.4*	13.2	30.1	-5.3	22.4	10.8
CC(C)NC(=O)N(C)C[C@@H]1Oc2ccc(NC(=O)Nc3ccccc3)cc2C(=O)N([C@H](C)CO)C[C@@H]1C	nt	nt	nt	3.7	nt	-19.6	nt	nt
C#CCOCCOCCOCCNc1nc(N2CCN(C(=O)C([C@@H](C)CC)n3cc(C(N)CC(C)C)nn3)CC2)nc(N2CCN(C(=O)[C@H](CCCCN)n3cc(C(N)COC(=O)C(F)(F)F)nn3)CC2)n1 (stereo partly drawn)	nt	nt	28.3	nt	34.5	nt	nt	nt
Cc1ccc(C(=O)NC(=S)Nc2cccc3nsnc23)cc1	i	3.7	58.9*	3.2	6.1	nt	15.6	22.1
CCC(=O)Nc1ccc2c(c1)OC[C@@H](C)N(Cc1cccc(F)c1)C[C@H](C)[C@H](OC)CN(C)C2=O	nt	nt	nt	7.5	nt	-0.5	nt	nt
SMILES	Neddyl block	DNA FID counter	Apaf1 inhib	RAD54 inh	UBC13 inh	RAD52 anneal inh	Apaf-1 inh conf2	Rh110 quench	others
COc1cccc2cc(C(=O)N3CC(C)OC(C)C3)c(=O)oc12 (stereo not drawn)	i	-2.5	-15.6	-1.3	-3.3	-12.8	nt	nt
CCNC(=O)[C@@H]1[C@@H](CO)[C@@H]2Cn3c(ccc(-c4ccc(F)cc4)c3=O)[C@H]1N2C(C)=O	nt	nt	nt	10.6	nt	-2.0	nt	nt
COCCCNC1=C(Cl)C(=O)c2ccccc2C1=O	i	7.7	33.3	5.4	-280.1	-7.4	nt	nt
CCCCN(CCCC)C(=S)N/N=C/c1c(C)[nH]n(-c2ccccc2)c1=O	i	-3.8	57.3*	nt	-44.3	nt	-3.1	15.9
CCCCCn1c(N2CCC(Cc3ccccc3)CC2)nc2c1c(=O)[nH]c(=O)n2C	i	-14.5	45.8*	-7.8	17.0	nt	31.5	10.7
CC(=O)N1CCN(C2=Nc3cccc4cccc2c34)CC1	i	6.8	80.1*	28.2	-22.6	nt	5.9	-1.2
COc1ccc(CN2CC(C(=O)NCc3cccc(OC)c3)CC2=O)cc1 (stereo not drawn)	i	-6.2	66.7*	nt	4.8	nt	10.7	3.9
Cc1ccc(S(=O)(=O)N(C)C[C@@H]2Oc3ccc(NC(=O)Cc4ccccc4)cc3C(=O)N([C@@H](C)CO)C[C@@H]2C)cc1	nt	nt	nt	-14.1	nt	12.7	nt	nt
Cc1ccc2[nH]c(=O)c(C(c3nnnn3CC3CCCO3)N3CCc4ccccc4C3)cc2c1 (stereo not drawn)	i	-0.8	66.0*	-5.3	0.1	nt	17.3	9.4
CCCNC(=O)N1C[C@@H]2[C@H](c3ccccc31)[C@H](CO)N2Cc1cc(F)ccc1F	nt	nt	nt	-2.4	nt	-4.7	nt	nt
COc1ccc(Cn2c(N)c(C#N)c3nc4ccccc4nc32)cc1	nt	-14.2	50.4*	10.9	-18.8	nt	12.2	0.0
c1ccc2c(N3CCCC3)nc(-c3ccncc3)nc2c1	i	-10.0	13.9	nt	-5.9	nt	nt	nt
CCOc1ccc(/C=C/[N+](=O)[O-])c2ccccc12	i	-2.8	80.5*	1.9	-44.1	nt	23.9	1.5
CCC(=O)N1[C@H](CO)[C@H](c2ccc(C3=CCCC3)cc2)[C@H]1CNC(=O)CN(C)C	nt	nt	nt	6.5	nt	nt	nt	nt
